The values that follow come from ChEMBL document CHEMBL3244045, “2-cyano-1,3-dicarbonyl compounds with antiallergic activity” (1977).

Usually ED50 stands for the dose at which the effect has come halfway, by size or by number of responders.

Assay type in all cases: functional
Experiment [1] concerns Rattus norvegicus. The experiment can be described thus: Antiallergic activity in sc dosed Wistar rat assessed as inhibition of ovalbumin-mediated passive cutaneous anaphylaxis by measuring wheal formation at Tmax. In short, it runs like this: (§1)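 Rat PCA: serum with heat-labile homocytotropic antibody raised in rats to crystallized ovalbumin, Bordetella pertussis vaccine adjuvant; PCA per Ovary–Bier method as modified by Goose and Blair. Test agents as sodium salts, dissolved in pH 7.2 buffer or suspended in 1% methylcellulose by solubility. ED50 from inhibition/log dose line, 95% confidence limits, slope and animal numbers given.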

Experiment [2] concerns Rattus norvegicus. The experiment can be described thus: Antiallergic activity in sc dosed Wistar rat assessed as time between compound administration and ovalbumin challenge to give maximum activity by passive cutaneous anaphylaxis assay.
The test system of experiment [3] is Rattus norvegicus. The experiment can be described thus: Antiallergic activity in po dosed Wistar rat assessed as inhibition of ovalbumin-mediated passive cutaneous anaphylaxis by measuring wheal formation administered 15 to 20 mins prior to ovalbumin challenge. In a few lines:
as §1

Regarding `N#C[C-]1C(=O)c2ccccc2C1=O.[Na+]`, the 50% effective dose (ED50) in the experiment on Rattus norvegicus [1] stood at 85.3 µmol/kg. Further, in the experiment with Rattus norvegicus [2], the Time stood at 10 min.
For `Cc1cccc2c1C(=O)[C-](C#N)C2=O.[Na+]` (stereo not given), the ED50 in the experiment on Rattus norvegicus [1] is 74 µmol/kg. In addition, the Time with Rattus norvegicus [2] was 10 min.
As for `Cc1ccc2c(c1)C(=O)[C-](C#N)C2=O.[Na+]` (stereo not given), in the experiment with Rattus norvegicus [1], the 50% effective dose (ED50) was found to be 44.1 µmol/kg. The Time in the experiment on Rattus norvegicus [2] amounted to 10 min.
The like results for `Cc1cc2c(cc1C)C(=O)[C-](C#N)C2=O.[Na+]` were, in that order, 16.3 µmol/kg and 10 min.
Take `CCc1cc2c(cc1CC)C(=O)[C-](C#N)C2=O.[Na+]`: the ED50 was determined as 10.9 µmol/kg in the experiment on Rattus norvegicus [1] and 60 µmol/kg with Rattus norvegicus [3]. Besides, the Time in the experiment with Rattus norvegicus [2] was found to be 20 min.
In the case of `N#C[C-]1C(=O)c2cc3ccccc3cc2C1=O.[Na+]`, the median effective dose (ED50) in the experiment with Rattus norvegicus [1] was determined as 13.8 µmol/kg. Besides, the Time in the experiment with Rattus norvegicus [2] came to 10 min.
With `COc1cccc2c1C(=O)[C-](C#N)C2=O.[Na+]` (stereo not given), the ED50 in the experiment on Rattus norvegicus [1] is 90.2 µmol/kg. In addition, the Time in the experiment on Rattus norvegicus [2] came out at 10 min.
`N#C[C-]1C(=O)c2ccc(Cl)cc2C1=O.[Na+]` (stereo not given): the median effective dose (ED50) in the experiment on Rattus norvegicus [1] turned out to be 59.7 µmol/kg. Besides, in the experiment with Rattus norvegicus [2], the Time is 10 min.
The like results for `N#C[C-]1C(=O)c2cccnc2C1=O.[Na+]` (stereo not given) were, in that order, 90.6 µmol/kg and 10 min.
The like results for `N#C[C-]1C(=O)c2ccncc2C1=O.[Na+]` (stereo not given) were, in that order, 120 µmol/kg and 10 min.
The like results for `N#Cc1c([O-])c2ccccc2oc1=O.[Na+]` were, in that order, 39.1 µmol/kg and 10 min.
On to `Cc1ccc2oc(=O)c(C#N)c([O-])c2c1.[Na+]`, for which the ED50 in the experiment on Rattus norvegicus [1] turned out to be 497 µmol/kg. Also, the Time with Rattus norvegicus [2] is given as 10 min.
On to `Cc1ccc2c([O-])c(C#N)c(=O)oc2c1.[Na+]`, for which, in the experiment with Rattus norvegicus [1], the ED50 was found to be 52.4 µmol/kg. Besides, the Time in the experiment with Rattus norvegicus [2] was 10 min.
As to `Cc1cccc2c([O-])c(C#N)c(=O)oc12.[Na+]`, in the experiment with Rattus norvegicus [1], the ED50 was 32.8 µmol/kg. Further, the Time in the experiment on Rattus norvegicus [2] was determined as 10 min.
The like results for `CCc1ccc2c([O-])c(C#N)c(=O)oc2c1.[Na+]` were, in that order, 23.8 µmol/kg and 10 min.
In the case of `Cc1cc2oc(=O)c(C#N)c([O-])c2cc1C.[Na+]`, the ED50 with Rattus norvegicus [1] was 15.2 µmol/kg. For the same compound, in the experiment on Rattus norvegicus [2], the Time was 10 min.
Consider `CCc1cc2c([O-])c(C#N)c(=O)oc2cc1C.[Na+]`, for which the ED50 in the experiment on Rattus norvegicus [1] amounted to 10.1 µmol/kg. Moreover, the Time with Rattus norvegicus [2] was 10 min.
Take `CCc1cc2oc(=O)c(C#N)c([O-])c2cc1CC.[Na+]`: the ED50 in the experiment with Rattus norvegicus [1] turned out to be 7.6 µmol/kg; with Rattus norvegicus [3], 60 µmol/kg. Further, the Time with Rattus norvegicus [2] came to 10 min.
As to `N#Cc1c([O-])c2cc3c(cc2oc1=O)CCCC3.[Na+]`, the ED50 in the experiment with Rattus norvegicus [1] turned out to be 16.4 µmol/kg. The Time in the experiment with Rattus norvegicus [2] is recorded as 10 min.
The like results for `Cc1ccc2c([O-])c(C#N)c(=O)oc2c1C.[Na+]` were, in that order, 26.2 µmol/kg and 10 min.
The like results for `N#Cc1c([O-])c2cc3ccccc3cc2oc1=O.[Na+]` were, in that order, 211 µmol/kg and 10 min.
For `COc1ccc2oc(=O)c(C#N)c([O-])c2c1.[Na+]`, in the experiment on Rattus norvegicus [1], the ED50 was 28.2 µmol/kg. Also, the Time with Rattus norvegicus [2] turned out to be 10 min.
The like results for `CCOc1ccc2c([O-])c(C#N)c(=O)oc2c1.[Na+]` were, in that order, 15.1 µmol/kg and 10 min.
As to `O=C([O-])c1cc(=O)c2c(OCC(O)COc3cccc4oc(C(=O)[O-])cc(=O)c34)cccc2o1.[Na+].[Na+]` [CROMOLYN SODIUM], the ED50 in the experiment with Rattus norvegicus [1] is 13.1 µmol/kg. For the same compound, in the experiment with Rattus norvegicus [2], the Time is listed as 10 min.
